Source: ChEMBL document CHEMBL5257120 (Bioorg Med Chem, 2023)
The source made the active and inactive calls. No cut-off for these calls is given here.

How the values were obtained:
[1] = Toxicity in Swiss albino mouse assessed as haemoglobin level at 1000 mg/kg, po administered for 7 days (reference value: 15.66 +/- 0.80 g/dl); type: organism-based; details: in vivo, 168 h, time 7 day
[2] = Renal toxicity in Swiss albino mouse assessed as creatinine level at 5 mg/kg, po administered for 7 days (reference value: 0.76 +/- 0.06 mg/dl); type: organism-based; details: in vivo, 168 h, time 7 day
Outline: (§1)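 Single acute oral dose (5, 50, 300 or 1000 mg/kg) given to Swiss albino mice, n = 6, with 7-day observation. At the end, haematological and serum biochemical parameters were measured. Compared with untreated controls; mean ± SE, ANOVA, p < 0.05.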

[3] = biological target: T1, Tubulin (Homo sapiens) (UniProt P68371+Q9H4B7+P0DPH7+P68366+Q13509+Q71U36+P04350+Q3ZCM7+P07437+P68363+Q9BQE3+Q6PEY2+Q13885+Q9BVA1+Q9BUF5); assay: Induction of microtubule stabilization (unknown origin) at 0.2 to 5 uM; type: protein-complex assay; details: dose 0.2-5 µM
[4] = Hepatotoxicity in Swiss albino mouse assessed as SGOT level at 1000 mg/kg, po administered for 7 days (reference value: 31.51 +/- 6.31 U/L); type: toxicity, organism-based; details: in vivo, 168 h, time 7 day; outline: as §1
[5] = Toxicity in Swiss albino mouse assessed as WBC level at 1000 mg/kg, po administered for 7 days (reference value: 5.29 +/- 0.51 10^3/mm3); type: organism-based; details: in vivo, 168 h, time 7 day; outline: as §1
[6] = Hepatotoxicity in Swiss albino mouse assessed as SGPT level at 50 mg/kg, po administered for 7 days (reference value: 17.01 +/- 2.33 U/L); type: toxicity, organism-based; details: in vivo, 168 h, time 7 day; outline: as §1
[7] = Toxicity in Swiss albino mouse assessed as change in absolute brain weight at 5 to 1000 mg/kg, po administered for 7 days; type: organism-based; details: in vivo, 168 h, dose 5-1000 mg/kg, time 7 day
[8] = Hepatotoxicity in Swiss albino mouse assessed as SGPT level at 300 mg/kg, po administered for 7 days (reference value: 17.01 +/- 2.33 U/L); type: toxicity, organism-based; details: in vivo, 168 h, time 7 day; outline: as §1
[9] = Antiinflammatory activity in mouse peritoneal macrophage assessed as inhibition of LPS-induced TNFalpha production at 1 ug/ml relative to control; type: functional; parameters: scale not given: the % may be the effect or the level left; details: dose 1 µg/ml
[10] = Toxicity in Swiss albino mouse assessed as RBC level at 5 mg/kg, po administered for 7 days (reference value: 7.13 +/- 0.40 million/mm3); type: organism-based, Erythrocyte; details: in vivo, 168 h, time 7 day; outline: as §1
[11] = Toxicity in Swiss albino mouse assessed as behavioural changes at 5 to 1000 mg/kg, po administered for 7 days; type: organism-based; details: in vivo, 168 h, dose 5-1000 mg/kg, time 7 day
[12] = Toxicity in Swiss albino mouse assessed as triglyceride level at 300 mg/kg, po administered for 7 days (reference value: 136.88 +/- 3.12 mg/dl); type: organism-based; details: in vivo, 168 h, time 7 day
[13] = Antiinflammatory activity in mouse peritoneal macrophage assessed as reduction in LPS-induced TNFalpha production at 1 ug/ml; type: functional; details: dose 1 µg/ml
[14] = Toxicity in Swiss albino mouse assessed as change in relative heart weight at 5 to 1000 mg/kg, po administered for 7 days; type: organism-based; details: in vivo, 168 h, dose 5-1000 mg/kg, time 7 day
[15] = Toxicity in Swiss albino mouse assessed as change in absolute lungs weight at 5 to 1000 mg/kg, po administered for 7 days; type: organism-based; details: in vivo, 168 h, dose 5-1000 mg/kg, time 7 day
[16] = Hepatotoxicity in Swiss albino mouse assessed as albumin level at 1000 mg/kg, po administered for 7 days (reference value: 4.12 +/- 0.17 g/dl); type: toxicity, organism-based; details: in vivo, 168 h, time 7 day; outline: as §1
[17] = Cytotoxicity against african green monkey Vero cells incubated for 72 hrs by Sulphorhodamine assay; type: toxicity, cell-based; details: African green monkey (Chlorocebus sabaeus)
[18] = Toxicity in Swiss albino mouse assessed as WBC level at 300 mg/kg, po administered for 7 days (reference value: 5.29 +/- 0.51 10^3/mm3); type: organism-based; details: in vivo, 168 h, time 7 day
[19] = Toxicity in Swiss albino mouse assessed as haemoglobin level at 5 mg/kg, po administered for 7 days (reference value: 15.66 +/- 0.80 g/dl); type: organism-based; details: in vivo, 168 h, time 7 day
[20] = Hepatotoxicity in Swiss albino mouse assessed as albumin level at 300 mg/kg, po administered for 7 days (reference value: 4.12 +/- 0.17 g/dl); type: toxicity, organism-based; details: in vivo, 168 h, time 7 day; outline: as §1
[21] = Toxicity in Swiss albino mouse assessed as change in absolute kidney weight at 5 to 1000 mg/kg, po administered for 7 days; type: organism-based; details: in vivo, 168 h, dose 5-1000 mg/kg, time 7 day
[22] = Toxicity in Swiss albino mouse assessed as mortality at 5 to 1000 mg/kg, po administered for 7 days; type: organism-based; details: in vivo, 168 h, dose 5-1000 mg/kg, time 7 day
[23] = Hepatotoxicity in Swiss albino mouse assessed as serum protein level at 1000 mg/kg, po administered for 7 days (reference value: 5.73 +/- 0.21 mg/ml); type: toxicity, organism-based; details: in vivo, 168 h, time 7 day; outline: as §1
[24] = Toxicity in Swiss albino mouse assessed as cholesterol level at 50 mg/kg, po administered for 7 days (reference value: 140.17 +/- 3.76 mg/dl); type: organism-based; details: in vivo, 168 h, time 7 day
[25] = Toxicity in Swiss albino mouse assessed as change in body weight at 50 mg/kg, po administered for 7 days (reference value: 29.35 +/- 0.57 g); type: organism-based; details: in vivo, 168 h, time 7 day
[26] = Antiinflammatory activity in mouse peritoneal macrophage assessed as inhibition of LPS-induced IL6 production at 1 ug/ml relative to control; type: functional; parameters: scale not given: the % may be the effect or the level left; details: dose 1 µg/ml
[27] = Hepatotoxicity in Swiss albino mouse assessed as serum protein level at 50 mg/kg, po administered for 7 days (reference value: 5.73 +/- 0.21 mg/ml); type: toxicity, organism-based; details: in vivo, 168 h, time 7 day; outline: as §1
[28] = Toxicity in Swiss albino mouse assessed as change in absolute heart weight at 5 to 1000 mg/kg, po administered for 7 days; type: organism-based; details: in vivo, 168 h, dose 5-1000 mg/kg, time 7 day
[29] = Hepatotoxicity in Swiss albino mouse assessed as albumin level at 50 mg/kg, po administered for 7 days (reference value: 4.12 +/- 0.17 g/dl); type: toxicity, organism-based; details: in vivo, 168 h, time 7 day; outline: as §1
[30] = Toxicity in Swiss albino mouse assessed as haemoglobin level at 50 mg/kg, po administered for 7 days (reference value: 15.66 +/- 0.80 g/dl); type: organism-based; details: in vivo, 168 h, time 7 day
[31] = Hepatotoxicity in Swiss albino mouse assessed as alkaline phosphatase level at 50 mg/kg, po administered for 7 days (reference value: 260.10 +/- 26.76 U/L); type: toxicity, organism-based; details: in vivo, 168 h, time 7 day; outline: as §1
[32] = biological target: T1, Tubulin (Homo sapiens); assay: Induction of microtubule stabilization in human HeLa cells assessed as effect on cellular cytoskeletal network of tubulin at 5 to 10 uM incubated for 4 hrs by Alexa Fluor 488 staining based confocal microscopic analysis; type: cell-based; details: dose 5-10 µM
Outline: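 HeLa cells treated for 4 h at 5 and 10 μM. Microtubules immunostained with Alexa Fluor 488-conjugated anti-β-tubulin and imaged by confocal microscopy with a 60× Plan Apochromat objective. References: paclitaxel 5 nM, podophyllotoxin 5 μM.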

[33] = Hepatotoxicity in Swiss albino mouse assessed as alkaline phosphatase level at 300 mg/kg, po administered for 7 days (reference value: 260.10 +/- 26.76 U/L); type: toxicity, organism-based; details: in vivo, 168 h, time 7 day; outline: as §1

In the case of `COc1cc(C2/C(=C/c3ccc(/C=C/C(=O)NO)cc3)C(=O)c3cc(OC)c(OC)c(OC)c32)cc(OC)c1OC` (stereo not drawn), the Activity [1] is reported as 16.73 g/dL, the Activity [2] is reported as 0.58 mg/dL and the Activity [3] is reported as “Active”. The Activity [4] was 33.4 U/L, the Activity [5] was 4.73 10^3/mm3 and the Activity [6] was 19.56 U/L. For the same molecule, the Activity [7] was “Non-Toxic”, the Activity [8] was 17.95 U/L and the Activity [9] was 17.28%. The Activity [10] was 8.96 million/mm3, the Activity [11] was “Non-Toxic” and the Activity [12] was 127.18 mg/dL. The Activity [13] was 1019.21 pg/mL, the Activity [14] was “Non-Toxic” and the Activity [15] was “Non-Toxic”. For the same molecule, the Activity [16] was 4.53 g/dL, the IC50 at 72 h [17] was 100 µM and the Activity [18] was 5.75 10^3/mm3. For the same molecule, the Activity [19] was 17.63 g/dL, the Activity [20] was 4.46 g/dL and the Activity [21] was “Non-Toxic”. The Activity [22] was “Non-Toxic”, the Activity [23] was 5.87 mg/mL and the Activity [24] was 157.99 mg/dL. For the same molecule, the Activity [25] was 28.18 g, the Activity [26] was 13.14% and the Activity [27] was 5.64 mg/mL. The Activity [28] was “Non-Toxic”, the Activity [29] was 4.36 g/dL and the Activity [30] was 15.54 g/dL. For the same molecule, the Activity [31] was 281.72 U/L, the Activity [32] was “Active” and the Activity [33] was 238.88 U/L.
